The subject of series [1] is C[C@H](CCC(=O)O)[C@H]1CC[C@H]2[C@@H]3CCC4C[C@@H](OC(=O)CCNC(=O)CCCCCNC(=O)CCCCCNC(=O)CCCCC5SCC6NC(=O)NC65)CC[C@]4(C)[C@H]3CC[C@]12C. As to the kind of experiment: Compound was evaluated for relative maximum velocity (Vmax)at a concentration of 10 uM on rat DNA polymerase beta as a function of nucleotide substrate concentration. The procedure, abridged: (§1)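 Rat DNA pol β (0.05 units) was used. Compound was dissolved in DMSO, sonicated 30 s, and preincubated with enzyme for 10 min at 0 °C in 50 mM Tris–HCl (pH 7.5), 1 mM dithiothreitol, 50% glycerol and 0.1 mM EDTA. It was then added to the standard reaction. Template-primer poly(dA)/oligo(dT)12–18 (2/1) or dTTP substrate was varied. Km and Vmax came from double reciprocal plots.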

For series [2] the test system is unchanged. In words: Michaelis constant at a concentration of 0 uM on rat DNA polymerase beta as a function of nucleotide substrate concentration. The gist of the method:
as §1

Series [3] shares this test system. In words: Michaelis constant at a concentration of 0 uM on rat DNA polymerase beta as a function of template primer dose. The gist of the method:
(§2)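 Kinetic runs used calf thymus pol α or rat pol β (0.05 units each) preincubated with compound at 0 °C for 10 min in Tris–HCl pH 7.5/DTT/glycerol/EDTA buffer. Either poly(dA)/oligo(dT)12–18 (2/1) template-primer or dTTP substrate was varied. Km and Vmax came from double reciprocal plots, Ki from Dixon plots.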

Series [4] shares this test system. In words: Michaelis constant at a concentration of 10 uM on rat DNA polymerase beta as a function of nucleotide substrate concentration. The procedure, abridged:
as §2

The test system is the same in series [5]. In words: Michaelis constant at a concentration of 10 uM on rat DNA polymerase beta as a function of template primer dose. The procedure, abridged:
as §2

For series [6] the test system is unchanged. As to the kind of experiment: Michaelis constant at a concentration of 20 uM on rat DNA polymerase beta as a function of template primer dose. The gist of the method:
as §2

The test system is the same in series [7]. In words: Michaelis constant at a concentration of 20 uMon rat DNA polymerase beta as a function of nucleotide substrate concentration. The following applies: 20 uM. The gist of the method: as §2
For series [8] the test system is unchanged. As to the kind of experiment: Compound was evaluated for relative maximum velocity (Vmax) at a concentration of 10 uM on rat DNA polymerase beta as a function of template primer dose. The procedure, abridged:
as §1

The test system of series [9] is C[C@H](CCC(=O)O)[C@H]1CC[C@H]2[C@@H]3CCC4C[C@@H](O)CC[C@]4(C)[C@H]3CC[C@]12C. The following applies: 0 uM.
Series [10] has the same test system. The following applies: 10 uM.
For series [11] the test system is unchanged. The following applies: 10 uM. The source holds these as a separate data set.
The test system is the same in series [12]. The following applies: 5 uM.
For series [13] the test system is unchanged. The conditions noted are these: 5 uM. This is another data set of the same source.
For series [14] the test system is unchanged. The conditions noted are these: 5 uM. The source holds these as a separate data set.
Series [15] shares this test system. The conditions noted are these: 5 uM. This is another data set of the same source.
In series [16] the test system is Nucleic Acid. In words: Compound was evaluated for relative maximum velocity (Vmax) at a concentration of 0 uM on calf DNA polymerase alpha as a function of nucleotide substrate concentration. The conditions noted are these: Bos taurus. It counts as nucleic-acid assay. The procedure, abridged: as §2
The subject of series [17] is Nucleic Acid. As to the kind of experiment: Compound was evaluated for relative maximum velocity (Vmax) at a concentration of 0 uM on calf DNA polymerase alpha as a function of DNA template primer dose. It counts as nucleic-acid assay. The following applies: Bos taurus. The procedure, abridged:
as §2

Series [18] concerns Nucleic Acid. The conditions noted are these: Bos taurus; 25 uM.
Series [19] deals with Nucleic Acid. The conditions noted are these: Bos taurus; 25 uM. The source holds these as a separate data set.
In series [20] the test system is Nucleic Acid. The following applies: Bos taurus; 50 uM.
Series [21] relates to Nucleic Acid. The following applies: Bos taurus; 50 uM. This is another data set of the same source.
Series [22] has as its system Nucleic Acid. The conditions noted are these: Bos taurus; 25 uM. The source holds these as a separate data set.
The test system of series [23] is Nucleic Acid. The conditions noted are these: Bos taurus; 25 uM. This is another data set of the same source.
For series [24], the system named is Nucleic Acid. In words: Compound was evaluated for relative maximum velocity (Vmax) at a concentration of 10 uM on calf DNA polymerase alpha as a function of nucleotide substrate concentration. It counts as nucleic-acid assay. The conditions noted are these: Bos taurus. The procedure, abridged: as §2
Series [25] relates to Nucleic Acid. As to the kind of experiment: Compound was evaluated for relative maximum velocity (Vmax) at a concentration of 10 uM on calf DNA polymerase alpha as a function of template primer dose. It counts as nucleic-acid assay. The conditions noted are these: Bos taurus. The gist of the method:
as §2

For series [26], the system named is Nucleic Acid. In words: Compound was evaluated for relative maximum velocity (Vmax) at a concentration of 5 uM on calf DNA polymerase alpha as a function of nucleotide substrate concentration. It counts as nucleic-acid assay. The following applies: Bos taurus. The gist of the method:
as §2

Series [27] has as its system Nucleic Acid. As to the kind of experiment: Compound was evaluated for relative maximum velocity (Vmax) at a concentration of 5 uM on calf DNA polymerase alpha as a function of template primer dose. It counts as nucleic-acid assay. The following applies: Bos taurus. The gist of the method:
as §2

Series [28] relates to Nucleic Acid. As to the kind of experiment: Compound was evaluated for Michaelis constant at a concentration of 0 uM on calf DNA polymerase alpha as a function of DNA template primer dose. It counts as nucleic-acid assay. The following applies: Bos taurus. The procedure, abridged:
as §2

The subject of series [29] is Nucleic Acid. As to the kind of experiment: Michaelis constant at a concentration of 5 uM on calf DNA polymerase alpha as a function of nucleotide substrate concentration. The following applies: Bos taurus. It counts as nucleic-acid assay. The procedure, abridged:
as §2

From ChEMBL document CHEMBL1135021, “Biotinylated lithocholic acids for affinity chromatography of mammalian DNA polymerases alpha and beta” (Bioorg Med Chem Lett, 2002) come the findings set out here.

Broadly, the Km is the substrate concentration at which the rate is half of its maximum. With “DNA polymerase beta (Rattus norvegicus) (from UniProt P06766)”, the Vmax in series [1] was 62.5 pMl hr-1; in series [8], 111 pMl hr-1; in series [13] it was 111 pMl hr-1; in series [15] it was 62.5 pMl hr-1. Further, the Km in [2] came to 3.05 µM; in series [3], 6.47 µM; in series [4] it was 6.67 µM; in [5], 9.98 µM; in [6] it was 21.7 µM; in series [7] it was 9.49 µM. Moreover, the Km is 3.05 µM in series [9]; 7.86 µM in series [10]; 18.3 µM in series [11]; 6.28 µM in [12]; 9.41 µM in [14].
In the case of `C[C@H](CCC(=O)O)[C@H]1CC[C@H]2[C@@H]3CCC4C[C@@H](O)CC[C@]4(C)[C@H]3CC[C@]12C` (stereo partly specified), the Vmax was found to be 29.2 pM/h in [16]; 55.6 pM/h in [17]; 31.3 pM/h in series [18]; 24.9 pM/h in series [19]; 17.7 pM/h in series [20]; 14.8 pM/h in series [21]. Also, the Km in [22] worked out at 13 µM; in series [23], 1.65 µM.
Turning to `C[C@H](CCC(=O)O)[C@H]1CC[C@H]2[C@@H]3CCC4C[C@@H](OC(=O)CCNC(=O)CCCCCNC(=O)CCCCCNC(=O)CCCCC5SCC6NC(=O)NC65)CC[C@]4(C)[C@H]3CC[C@]12C` (stereo partly specified), the Vmax came to 29.2 pM/h in series [16]; 17.8 pM/h in series [24]; 21.3 pM/h in [25]; 24.3 pM/h in series [26]; 33.5 pM/h in series [27]; 55.6 pM/h in [17]. Further, the Michaelis constant (Km) was determined as 13 µM in series [28] and 1.65 µM in series [29].
